Measurements taken from ChEMBL document CHEMBL1133976, “Orally bioavailable, indole-based nonpeptide GnRH receptor antagonists with high potency and functional activity” (Bioorg Med Chem Lett, 2001).

Columns and labels:
[1] = target: T1, Gonadotropin-releasing hormone receptor (Homo sapiens, UniProt P30968); assay: In vitro functional antagonism via inhibition of GnRH-stimulated phosphatidylinositol (PI) hydrolysis in cloned Chinese hamster ovary (CHO) cells stably expressing the human GnRH receptor.; format: cell-based
T1 sequence (P30968 whole entry): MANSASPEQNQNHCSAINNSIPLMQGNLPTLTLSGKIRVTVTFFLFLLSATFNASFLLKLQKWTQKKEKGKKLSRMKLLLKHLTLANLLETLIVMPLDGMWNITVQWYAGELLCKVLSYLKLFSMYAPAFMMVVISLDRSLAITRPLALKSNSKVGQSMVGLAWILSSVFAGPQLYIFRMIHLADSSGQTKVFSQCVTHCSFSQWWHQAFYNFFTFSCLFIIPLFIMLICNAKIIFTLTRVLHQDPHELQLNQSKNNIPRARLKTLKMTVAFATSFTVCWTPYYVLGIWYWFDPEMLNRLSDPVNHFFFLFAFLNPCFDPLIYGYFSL
Summary of the method: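 Functional antagonism read as inhibition of GnRH-stimulated phosphatidylinositol hydrolysis in cloned CHO cells stably expressing human GnRH receptor; IC50 reported in nM.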

[2] = target: T1, Gonadotropin-releasing hormone receptor; assay: Binding inhibition towards human pituitary gonadotropin-releasing hormone receptor using [125I]buserelin.
Summary of the method: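 Competition binding against the agonist radioligand [125I]buserelin at human pituitary GnRH receptor, run in the presence of 0.1% BSA; IC50 reported in nM.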

[3] = Oral bioavailability in rat; format: ADME, organism-based; settings: in vivo
[4] = Oral bioavailability in dog; format: ADME, organism-based, Canis lupus familiaris; settings: in vivo
[5] = Oral bioavailability in Rhesus monkey; format: ADME, organism-based, Macaca mulatta; settings: in vivo

SMILES | IC50 [1] [nM] | IC50 [2] [nM] | bioavailability [3] [%] | bioavailability [4] [%] | bioavailability [5] [%]
Cc1cc(C)cc(-c2[nH]c3ccc(C(C)(C)C(=O)N4CC5CCC4CC5)cc3c2[C@H](C)CNCCc2ccc(=O)n(C)c2)c1 | 1.4 | 0.2 | – | – | –
Cc1cc(C)cc(-c2[nH]c3ccc(C(C)(C)C(=O)N4CCC5(CC4)OCCO5)cc3c2[C@H](C)CNCCCCc2ccncc2)c1 | 66 | 0.6 | – | – | –
Cc1cc(C)cc(-c2[nH]c3ccc(C(C)(C)C(=O)N4CC5CCC4CC5)cc3c2[C@H](C)CNCCCCc2ccncc2)c1 | 2.8 | 1 | 14 | 7 | –
Cc1cc(C)cc(-c2[nH]c3ccc(C(C)(C)C(=O)N4CCN(C(=O)OC(C)(C)C)CC4)cc3c2[C@H](C)CNCCCCc2ccncc2)c1 | 220 | 6.1 | – | – | –
COCn1cc(CCNC[C@@H](C)c2c(-c3cc(C)cc(C)c3)[nH]c3ccc(C(C)(C)C(=O)N4CC5CCC4CC5)cc23)ccc1=O | 3.9 | 0.4 | – | – | –
CCS(=O)(=O)N1CCN(C(=O)C(C)(C)c2ccc3[nH]c(-c4cc(C)cc(C)c4)c([C@H](C)CNCCCCc4ccncc4)c3c2)CC1 | 124 | 4.4 | – | – | –
Cc1cc(C)cc(-c2[nH]c3ccc(C(C)(C)C(=O)N4C5CCCCC5C5CCCCC54)cc3c2[C@H](C)CNCCCCc2ccncc2)c1 (some centres undefined) | 31 | 21 | – | – | –
Cc1cc(C)cc(-c2[nH]c3ccc(C(C)(C)C(=O)N4CC5CCC4CC5)cc3c2[C@H](C)CNCCc2cccn(C)c2=O)c1 | 82 | 5.3 | – | – | –
Cc1cc(C)cc(-c2[nH]c3ccc(C(C)(C)C(=O)N4CCC(C)(C)CC4)cc3c2[C@H](C)CNCCCCc2ccncc2)c1 | 39 | 1.3 | – | – | –
Cc1cc(C)cc(-c2[nH]c3ccc(C(C)(C)C(=O)N4CC5CCC4CC5)cc3c2[C@H](C)CNCCc2ccncc2)c1 | 7.2 | 0.6 | 8 | 25 | 21
COc1ccc(CCNC[C@@H](C)c2c(-c3cc(C)cc(C)c3)[nH]c3ccc(C(C)(C)C(=O)N4CC5CCC4CC5)cc23)cn1 | 11 | 1 | – | – | –
Cc1cc(C)cc(-c2[nH]c3ccc(C(C)(C)C(=O)N4C[C@H]5CC[C@@H]4C5)cc3c2[C@H](C)CNCCCCc2ccncc2)c1 | 4 | 1 | – | – | –
Cc1cc(C)cc(-c2[nH]c3ccc(C(C)(C)C(=O)N4C[C@@H]5CC[C@H]4C5)cc3c2[C@H](C)CNCCCCc2ccncc2)c1 | 8.7 | 0.4 | – | – | –
Cc1cc(C)cc(-c2[nH]c3ccc(C(C)(C)C(=O)N4CC5CCC(CC5)C4)cc3c2[C@H](C)CNCCCCc2ccncc2)c1 | 13 | 2.1 | – | – | –
Cc1cc(C)cc(-c2[nH]c3ccc(C(C)(C)C(=O)N(CC(C)C)CC(C)C)cc3c2[C@H](C)CNCCCCc2ccncc2)c1 | 14 | 5.6 | – | – | –
Cc1cc(C)cc(-c2[nH]c3ccc(C(C)(C)C(=O)N4C[C@H]5CC[C@@H]4C5)cc3c2[C@H](C)CNCCc2ccncc2)c1 | 1.9 | 1.2 | – | 8.5 | –
Cc1cc(C)cc(-c2[nH]c3ccc(C(C)(C)C(=O)N4C5CCC4CC5)cc3c2[C@H](C)CNCCCCc2ccncc2)c1 | 5.7 | 0.7 | – | – | –
Cc1cc(C)cc(-c2[nH]c3ccc(C(C)(C)C(=O)N4CCC5(CCCC5)CC4)cc3c2[C@H](C)CNCCCCc2ccncc2)c1 | 93 | 2.7 | – | – | –
Cc1cc(C)cc(-c2[nH]c3ccc(C(C)(C)C(=O)N4CC5CCC4CC5)cc3c2[C@H](C)CNCCc2cccnc2)c1 | 2.6 | 0.6 | – | 12 | –
Cc1cc(C)cc(-c2[nH]c3ccc(C(C)(C)C(=O)N4C5CCC4CC5)cc3c2CCNCCCCc2ccncc2)c1 | – | 1.4 | – | – | –
Cc1cc(C)cc(-c2[nH]c3ccc(C(C)(C)C(=O)N4C[C@H]5CCCC[C@H]5C4)cc3c2[C@H](C)CNCCCCc2ccncc2)c1 | 66 | 1.4 | – | – | –
Cc1cc(C)cc(-c2[nH]c3ccc(C(C)(C)C(=O)N4CC5CCC4CC5)cc3c2[C@H](C)CNCCC2CCC(=O)N(C)C2)c1 (some centres undefined) | 8.2 | 0.4 | – | – | –
Cc1cc(C)cc(-c2[nH]c3ccc(C(C)(C)C(=O)N4C5CCCC4CC5)cc3c2[C@H](C)CNCCCCc2ccncc2)c1 | 8.8 | 0.8 | – | – | –
Cc1cc(C)cc(-c2[nH]c3ccc(C(C)(C)C(=O)N4CC5CCC4CC5)cc3c2[C@H](C)CNCCc2cc(C)c(=O)n(C)c2)c1 | 4 | 0.6 | – | 35 | 4
Cc1cc(C)cc(-c2[nH]c3ccc(C(C)(C)C(=O)N4CC5CCC4CC5)cc3c2[C@H](C)CNCCc2ccc(O)nc2)c1 | 1 | 0.3 | – | – | –
Cc1cc(C)cc(-c2[nH]c3ccc(C(C)(C)C(=O)N4CC5(C)CC4CC(C)(C)C5)cc3c2[C@H](C)CNCCCCc2ccncc2)c1 (some centres undefined) | 6.4 | 4.8 | – | – | –
Cc1cc(C)cc(-c2[nH]c3ccc(C(C)(C)C(=O)N4CC5CCCC4C5)cc3c2[C@H](C)CNCCCCc2ccncc2)c1 (some centres undefined) | 6.8 | 4.8 | – | – | –
Cc1cc(C)cc(-c2[nH]c3ccc(C(C)(C)C(=O)N4CC(C)(C)C4)cc3c2[C@H](C)CNCCCCc2ccncc2)c1 | 21 | 0.7 | – | – | –
Cc1cc(C)cc(-c2[nH]c3ccc(C(C)(C)C(=O)N4C5CCC4CC5)cc3c2[C@H](C)CNCCc2ccncc2)c1 | 7 | 0.8 | 23 | 14 | 6.4
